AF4-AF9 inh: MLL-AF4/AF9 protein interaction inhibition | AlphaScreen, biotin-AF4 peptide binding to FLAG-AF9 | 350,000 tested, 0.47% active | P42568 | AID 651704 | inhibition, % at 10 µM;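 active = every replicate reaching a set inhibition limit, whatever the replicate mean, cut at about 25% in these data; inconclusive = mean inhibition reaches that limit but some replicates miss it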;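 also: 0% = plate neutral control median and 100% = total signal loss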
Target sequence (P42568 whole entry, looked up): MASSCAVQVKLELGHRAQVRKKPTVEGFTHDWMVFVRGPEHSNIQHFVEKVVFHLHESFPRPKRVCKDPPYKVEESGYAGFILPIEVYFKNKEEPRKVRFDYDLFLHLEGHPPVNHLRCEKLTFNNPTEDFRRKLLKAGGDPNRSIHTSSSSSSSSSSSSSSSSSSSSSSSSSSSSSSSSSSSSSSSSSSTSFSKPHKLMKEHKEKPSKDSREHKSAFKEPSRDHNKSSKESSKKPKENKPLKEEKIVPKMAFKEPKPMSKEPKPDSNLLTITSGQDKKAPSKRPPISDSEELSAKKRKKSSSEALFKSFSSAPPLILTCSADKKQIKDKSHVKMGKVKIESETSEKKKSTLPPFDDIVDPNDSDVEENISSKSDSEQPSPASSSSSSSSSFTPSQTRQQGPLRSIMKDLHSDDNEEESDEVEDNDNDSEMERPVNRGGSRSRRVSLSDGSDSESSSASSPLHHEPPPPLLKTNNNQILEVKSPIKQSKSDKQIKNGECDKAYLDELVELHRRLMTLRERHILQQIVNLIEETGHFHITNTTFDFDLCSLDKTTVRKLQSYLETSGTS
EWS-Fli block: EWS/Fli transcriptional activity inhibition. AID 651661. inhibition, % at 12.6 µM. A673 NR0B1-luciferase reporter, viability-normalised. 350,000 tested, 0.67% active;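 active = mean inhibition of at least 50% after viability correction, with every replicate also passing that limit; inconclusive = mean reaches 50% but only one of two replicates passes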;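 also: firefly luciferase signal divided by Alamar Blue viability fluorescence both relative to DMSO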
XiGFP reactiv: X-chromosome reactivation activator; XiGFP mouse fibroblasts, % GFP-positive cells imaging, 3 d; cells co-treated with 5-aza-dC sensitizer; scaled so ellipticine positive control = 100%; activation, % at 7.58 µM; 360,000 tested, 0.055% active;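 active = mean normalized replicate activation at least 10% and every replicate at or above 10%; inconclusive = only one of the two criteria met; inactive = mean below 10% and not all replicates reach 10%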;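 also: 0% = median of on-plate neutral control wells and 100% = ellipticine 6 µM median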
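Material: SV40-immortalized XiGFP fibroblast cells, line 68-5-11 | Buffer or medium: DMEM containing 5-aza-dC | Dosing: One concentration, pinned | Times: 3 d treatment, 15 min room-temperature fixation | Controls: Ellipticine 6 µM positive control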
PGC1a acetyl inh: modulators of PGC1a acetylation; 350,000 tested, 0.17% active; U2OS PGC1a acetylation, AlphaScreen anti-acetyl-lysine; with virally co-expressed GCN5 acetyltransferase; inhibition, % at 15.6 µM;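 active = every replicate shows inhibition of at least 40%; inconclusive = mean inhibition at least 40% but some replicate below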;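 also: 0% = neutral control wells and 100% = positive control wells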
GSIS activator: primary screen for activators of insulin secretion dependent on glucose, INS-1E cells, GLuc reporter luminescence; INS-1E GLuc reporter insulin secretion, 2-3 h; 370,000 tested, 0.61% active; activation, % at 16.6 µM; AID 743287;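 active = lowest replicate activation of at least 40%, so every replicate reaches that level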;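 also: 0% = median of neutral control wells and 100% = median of IBMX positive control wells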
PAX8 reporter: PAX8 transcriptional activity inhibition | inhibition, % at 12.6 µM | 360,000 tested, 1.2% active | RMG-I TPO-luciferase reporter, SteadyGlo, 24 h;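 active = mean replicate inhibition at least 60% with every replicate also reaching 60%; inconclusive = only one of the two criteria is met; inactive = mean below 60% and not all replicates reaching 60%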;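 also: luciferase light reporting Pax8 driven TPO promoter activity; plate controls were median of neutral control wells for no effect and mitoxantrone controls for full effect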
* = called active by the depositor. An excerpt weighted towards active compounds, which were near 2.1% of everything screened.

What do the screens show for `C[C@@H]1CN([C@@H](C)CO)S(=O)(=O)c2ccc(-c3ccc(C#N)cc3)cc2O[C@H]1CN(C)C`?
AF4-AF9 inh: -1; EWS-Fli block: 5; XiGFP reactiv: 0; PGC1a acetyl inh: -13; GSIS activator: 19

Results for C[C@@H]1CN([C@H](C)CO)C(=O)c2cc(NS(=O)(=O)c3ccc(Cl)cc3)ccc2O[C@@H](C)CCCCO[C@H]1CN(C)S(=O)(=O)c1ccccc1 ?
AF4-AF9 inh: -11; XiGFP reactiv: 0; PGC1a acetyl inh: -1; GSIS activator: -8; PAX8 reporter: 60

What do the screens show for `Cc1ccc(C(=O)Nc2cccc(C(=O)N/N=C/c3ccc(F)cc3)c2)cc1`?
AF4-AF9 inh: -2; EWS-Fli block: -12; XiGFP reactiv: 0; GSIS activator: 101*; PAX8 reporter: -31

Results for CC(C)NC(=O)N(C)C[C@@H]1Oc2ncc(C#Cc3ccccc3F)cc2C(=O)N([C@@H](C)CO)C[C@@H]1C ?
AF4-AF9 inh: 2; EWS-Fli block: 3; XiGFP reactiv: -1; PGC1a acetyl inh: 6; GSIS activator: 1

How did CC(=O)O[C@@H]1C=C[C@@H](C#Cc2ccc(C(C)(C)C)cc2)O[C@@H]1COC(=O)NC(C)C do in these assays?
AF4-AF9 inh: 3; EWS-Fli block: 21; XiGFP reactiv: 0; GSIS activator: -15; PAX8 reporter: 16

What do the screens show for `C[C@@H]1CCCCO[C@@H](CN(C)CC2CCCCC2)[C@@H](C)CN([C@H](C)CO)C(=O)c2cc(NC(=O)Nc3ccc(C(F)(F)F)cc3)ccc2O1`?
AF4-AF9 inh: -1; EWS-Fli block: -11; XiGFP reactiv: 0; PGC1a acetyl inh: 9; GSIS activator: -8; PAX8 reporter: -21

What do the screens show for `Cc1ccc(N2CCN(C3C(=O)Nc4ccccc4-n4nnnc43)CC2)cc1` (centres undefined)?
AF4-AF9 inh: 7; EWS-Fli block: 5; XiGFP reactiv: 0; GSIS activator: -16; PAX8 reporter: 10

How did CC(=O)c1sc(NC(=O)CCS(=O)(=O)c2ccc(Cl)cc2)nc1C do in these assays?
AF4-AF9 inh: -3; EWS-Fli block: 6; XiGFP reactiv: 0; GSIS activator: 25; PAX8 reporter: 89*

What do the screens show for `O=C(CC1CC1)N1CC2(C1)[C@@H](c1ccccc1)[C@@H](CO)N2Cc1cccc(F)c1`?
AF4-AF9 inh: 0; EWS-Fli block: -1; XiGFP reactiv: 0; PGC1a acetyl inh: 13; GSIS activator: -5; PAX8 reporter: 1

What do the screens show for `O=C(NCc1ccco1)C1CC(c2cc(C(F)(F)F)cc(C(F)(F)F)c2)=NO1` (centres undefined)?
AF4-AF9 inh: 2; EWS-Fli block: 75*; XiGFP reactiv: 0; PAX8 reporter: 5

Results for C[C@H]1COCn2nncc2CC[C@H](Cc2ccccc2)C(=O)N1 ?
XiGFP reactiv: 0; GSIS activator: 8

How did CC(C)[C@H]1COCc2cn(nn2)CC[C@@H](Cc2ccc(Cl)cc2)C(=O)N1 do in these assays?
XiGFP reactiv: 0; GSIS activator: -12

How did CCc1ccc(OCC(=O)NC(=S)Nc2ccc(C)cc2C)c(Br)c1 do in these assays?
PGC1a acetyl inh: 5; GSIS activator: 41*

What do the screens show for `C[C@@H]1CN([C@H](C)CO)S(=O)(=O)c2ccc(-c3cccnc3)cc2O[C@@H]1CN(C)C`?
AF4-AF9 inh: -2; EWS-Fli block: -9; XiGFP reactiv: 0; PGC1a acetyl inh: 5; GSIS activator: 13

How did Cc1noc(C)c1S(=O)(=O)Nc1ccc2c(c1)C(=O)N([C@@H](C)CO)C[C@H](C)[C@H](CN(C)S(=O)(=O)c1ccccc1)OCCCC[C@H](C)O2 do in these assays?
AF4-AF9 inh: 2; EWS-Fli block: 1; XiGFP reactiv: 0; PGC1a acetyl inh: 9; GSIS activator: -29; PAX8 reporter: -17

What do the screens show for `Cc1ccc(N/C(N)=N/c2nc(CSc3nnc(C)s3)cc(=O)[nH]2)c(C)c1`?
AF4-AF9 inh: 3; EWS-Fli block: 69*; XiGFP reactiv: 0; PGC1a acetyl inh: 3; GSIS activator: 10; PAX8 reporter: 32

What do the screens show for `Cc1ccc(S(=O)(=O)CCC(=O)Nc2nc(-c3ccccn3)cs2)cc1`?
AF4-AF9 inh: -3; EWS-Fli block: 19; XiGFP reactiv: 0; PGC1a acetyl inh: -7; GSIS activator: -8; PAX8 reporter: 80*

How did O=C(CCS(=O)(=O)c1ccccc1)Nc1ncc([N+](=O)[O-])s1 do in these assays?
AF4-AF9 inh: -4; EWS-Fli block: -9; XiGFP reactiv: 0; PGC1a acetyl inh: -4; GSIS activator: -9; PAX8 reporter: 78*

What do the screens show for `CCN(CC)CCNc1ccc(CO)c2sc3ccccc3c(=O)c12`?
AF4-AF9 inh: 12; EWS-Fli block: 21; XiGFP reactiv: 0; PGC1a acetyl inh: 5; PAX8 reporter: 20

How did CO[C@@H]1CC[C@H]2CCOc3c(C#N)cccc3C(=O)N(C)[C@@H](C)C(=O)N(C)C[C@H]1O2 do in these assays?
AF4-AF9 inh: -13; EWS-Fli block: 4; XiGFP reactiv: 0; PGC1a acetyl inh: 1; GSIS activator: -14; PAX8 reporter: -22

What do the screens show for `Cc1cc2nc(/C=C/c3cccnc3)[nH]c2cc1C`?
AF4-AF9 inh: -14; EWS-Fli block: 3; XiGFP reactiv: 0; PGC1a acetyl inh: 67*; GSIS activator: 17; PAX8 reporter: 2

What do the screens show for `Cc1ccc(S(=O)(=O)N(C)C[C@H]2Oc3c(NC(=O)Nc4cccc5ccccc45)cccc3C(=O)N([C@@H](C)CO)C[C@@H]2C)cc1`?
AF4-AF9 inh: 2; EWS-Fli block: 3; XiGFP reactiv: 0; PGC1a acetyl inh: -15; GSIS activator: 5; PAX8 reporter: 103*

Results for O=C(C[C@@H]1C[C@H]2c3cc(NS(=O)(=O)c4ccc(F)cc4)ccc3O[C@H]2[C@@H](CO)O1)NCc1ccc(Oc2ccccc2)cc1 ?
AF4-AF9 inh: 5; EWS-Fli block: 59*; XiGFP reactiv: 0; PGC1a acetyl inh: -7; GSIS activator: -29; PAX8 reporter: 91*
